Legend:
Ca9-22 = settings: read-out: 50% cytotoxic concentration (CC50); Ca9-22, derived from gingiva (A); cited from earlier work
[1] = system: HGEP vs human OSCC cell lines; assay: Tumor-specificity; format: cell-based; settings: for Tumor-specificity index (TS) F/B: CC50 HGEP / mean CC50 OSCC lines; for Potency-selectivity expression (PSE) F/B^2: TS x (1/B) x 100, HGEP as normal cells
Pulp cell (HPC) = settings: read-out: 50% cytotoxic concentration (CC50), normal; cited from earlier work
[2] = system: Gingival fibroblast (HGF); settings: read-out: 50% cytotoxic concentration (CC50), normal (C); cited from earlier work
[3] = Cytotoxic activity, MTT method; format: cell-based; settings: human, oral keratinocytes (HOK), normal epithelial cells
Method in brief: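 HOK grown in keratinocyte growth supplement medium, harvested with 0.25% trypsin-0.025% EDTA. Seeded at 2.5 × 10^3 cells/0.1 ml, grown 48 h, then medium replaced with fresh medium containing test compound dilutions (80 mM DMSO stocks; final DMSO usually below […]) or matched DMSO vehicle. After incubation, 0.2 mg/ml MTT for 3 h, DMSO lysis, A540. CC50 from dose–response curve.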

HSC-2 cells [4] = assay: Time course of cytotoxicity induction; format: cell-based, human
Method in brief: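 Pulse-chase in HSC-2 (DMEM, 10% heat-inactivated FBS, 37 °C, 5% CO2). Cells seeded at 2.5 × 10^3/0.1 ml and grown 48 h. Exposed to graded test compound concentrations for varied times, then switched to drug-free medium until 47 h after first addition. Viability by MTT (0.2 mg/ml, 3 h, A540). CC50 from dose–response curve. Triplicates (Exp. I), quadruplicates (Exp. II).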

[5] = system: Periodontal ligament fibroblast (HPLF); settings: read-out: 50% cytotoxic concentration (CC50), normal; cited from earlier work
[6] = system: HGF/HPLF/HPC vs human OSCC cell lines; settings: mean CC50 HGF/HPLF/HPC / mean CC50 OSCC lines; cited from earlier work
HSC-2 = settings: read-out: 50% cytotoxic concentration (CC50); HSC-2, derived from tongue; cited from earlier work
[7] = Effect of tetraethylammonium or cycloheximide on cytotoxicity; format: cell-based; settings: Supplementary Fig. 3
[8] = system: HGF/HPLF/HPC vs human OSCC cell lines; assay: Tumor-specificity; format: cell-based; settings: TS x (1/B) x 100; HGF/HPLF/HPC as normal cells
HSC-2 cells [9] = assay: Metabolomic analysis; format: cell-based, human
Method in brief: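 HSC-2 seeded 5 × 10^5 cells/10 ml, grown 48 h, re-fed for 30 min at 37 °C, then treated 3 h with 0, 1, 3 or 10 μM. Trypan-blue cell counts taken. Extraction: mannitol wash, then methanol with internal standards, chloroform/water partition and 5 kDa ultrafiltration. CE-TOFMS run in cation (1 M formic acid) and anion (50 mM ammonium acetate, pH 8.5) modes. One-point external calibration, normalised per cell. Quadruplicates, mean ± S.D., FDR-corrected p.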

[10] = Cytotoxic activity, MTT method; format: cell-based; settings: human
[11] = system: HOK vs human OSCC cell lines; assay: Tumor-specificity; format: cell-based; settings: for Tumor-specificity index (TS) E/B: CC50 HOK / mean CC50 OSCC lines; for Potency-selectivity expression (PSE) E/B^2: TS x (1/B) x 100, HOK as normal cells
HGF vs Ca9-22 = settings: CC50 HGF / CC50 Ca9-22; cited from earlier work
HSC-4 = settings: read-out: 50% cytotoxic concentration (CC50); HSC-4, derived from tongue; cited from earlier work
HSC-3 = settings: read-out: 50% cytotoxic concentration (CC50); HSC-3, derived from tongue; cited from earlier work
HSC-2 cells [12] = assay: Fine cell structure under transmission electron microscope; format: cell-based, human; settings: 3 h with 3 or 10 μM, compared with control cells
Method in brief: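 HSC-2 cells were seeded at 5 × 10^5 cells/10 ml and […]. After a medium change, near-confluent cells were exposed 3 h to test compound (0, 3 or 10 μM) and washed in cold PBS. Fixation: 2% glutaraldehyde/0.1 M cacodylate pH 7.4, 1 h, 4 °C, then scraped, pelleted and post-fixed 90 min in 1% OsO4. Dehydrated, Araldite-embedded, thin sections stained with uranyl acetate and lead citrate; TEM at ×5000, 100 kV.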

HSC-2 cells [13] = assay: Western blot analysis of apoptosis and autophagy markers; format: cell-based, human
Method in brief: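 HSC-2 cells treated with or without 10 μM for 4, 7.5 or 23 h. Laemmli whole-cell lysates (5 × 10^4 cells/lane) run on 12% SDS-PAGE and blotted to PVDF. Blocked 1 h in 5% BSA/TBS-Tween (pH 7.6). Primary anti-PARP, anti-caspase-3, anti-LC3 (1:1000) and anti-GAPDH (1:20,000) overnight at 4 °C, then HRP anti-rabbit 1 h at room temperature. Chemiluminescent detection; band densities expressed relative to GAPDH.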

[14] = 3 h, 1, 3 or 10 μM, not significant

## COc1ccc2occ(/C=C/c3ccc(O)cc3)c(=O)c2c1 [compound 11, (E)-3-(4-hydroxystyryl)-6-methoxy-4H-chromen-4-one]
Ca9-22
  CC50: 2.1 µM
[1]
  Tumor-specificity index (TS) F/B: >400
  Potency-selectivity expression (PSE) F/B^2: >20000
Pulp cell (HPC)
  CC50: 272 µM
[2]
  CC50: 67 µM
[3]
  CC50: 19 µM
HSC-2 cells [4]; Homo sapiens, HSC-2, Exp. I, exposure time 21 h, drug-free medium until 47 h
  CC50: < 1.56 µM
HSC-2 cells [4]; higher concentrations, Fig. 2
  dead cells produced: more than 90%
HSC-2 cells [4]; pulse-chase, HSC-2
  treatment time at which cytotoxicity was triggered: 3 h
[5]
  CC50: 74 µM
[6]
  Tumor-specificity index (TS) D/B: 69.0
HSC-2
  CC50: 1 µM
[7]
  effect of BH blocker (tetraethylammonium) on cytotoxicity: not inhibited
  effect of pretreatment with cycloheximide on cytotoxicity: inhibited
[8]
  Potency-selectivity expression (PSE) D/B^2: 3450
HSC-2 cells [9]; 3 h, 1, 3 and 10 μM, Fig. 6A
  intracellular concentration of 2-oxoglutarate: reduced, but not significantly
  intracellular concentrations of 4-methyl-2-oxopentanoate, 2-hyroxyglutarate, creatine, 2-oxoisopentanoate (Q < 0.2), glycine and choline (p < 0.05): significantly reduced
HSC-2 cells [9]; 3 h, 1, 3 and 10 μM, Fig. 6B
  intracellular concentrations of diethanolamine and CDP-choline: increased, but not significantly
  intracellular concentrations of proline, asparagine, DHAP, Ru5P, transcinnamate, γ-butyrobetaine (Q < 0.2) and glutamic acid (p < 0.05): significantly increased
HSC-2 cells [9]; [14]
  NADH/NAD+ ratio: minor increase
  glycolytic metabolites (glucose-6-phosphate, fructose 6-phosphate, fructose 1,6-bisphospate, 3-phosphoglyceric acid): minor increase
  intracellular concentration of metabolites in TCA cycle (citrate, cis-aconiate, succinate, fumarate, malate): minor reduction
  lactate: minor reduction
  polyamine pathway (putrescine, spermidine): minor reduction
  ratio of AMP/ATP: minor reduction
  ratio of GMP/GTP: minor reduction
  urea cycle (citrullin, arginine, ornithine): no change or minor reduction
HSC-2 cells [9]; culture medium, before treatment 12.1 ± 13.4 μM
  extracellular concentration of diethanolamine after treatment: 11.8 ± 5.3 µM
[10]
  CC50: > 800 µM
[11]
  Tumor-specificity index (TS) E/B: 9.5
  Potency-selectivity expression (PSE) E/B^2: 475
HGF vs Ca9-22
  Tumor-specificity index (TS) C/A: 31.9
HSC-4
  CC50: 1.2 µM
HSC-3
  CC50: 3.6 µM
HSC-2 cells [12]
  mitochondrial vacuolization: mitochondrial vacuolization became prominent
HSC-2 cells [13]; 10 μM for 4, 7.5 and 23 h
  LC3-II expression (autophagy marker): decreased time-dependently to undetectable level
HSC-2 cells [13]; 10 μM, 23 h after treatment
  cleaved PARP1 and caspase-3 (apoptosis marker): appearance of cleaved PARP1 and caspase-3
  full length PARP: loss of full length PARP
HSC-2 cells [13]; 10 μM, HSC-2
  type of cell death: induced apoptotic cell death after suppression of autophagy

## COc1cccc2c1C(=O)c1c(O)c3c(c(O)c1C2=O)C[C@@](O)(C(=O)CO)C[C@@H]3O[C@H]1C[C@H](N)[C@H](O)[C@H](C)O1 [Doxorubicin, doxorubicin, reference compound]
Ca9-22
  CC50: 0.26 µM
[1]
  Tumor-specificity index (TS) F/B: 0.2
  Potency-selectivity expression (PSE) F/B^2: 133
Pulp cell (HPC)
  CC50: > 10 µM
[2]
  CC50: 0.87 µM
[3]
  CC50: 1.31 µM
[5]
  CC50: 0.87 µM
[6]
  Tumor-specificity index (TS) D/B: >26.0
HSC-2
  CC50: 0.12 µM
[8]
  Potency-selectivity expression (PSE) D/B^2: >17333
[10]
  CC50: 0.027 µM
[11]
  Tumor-specificity index (TS) E/B: 8.7
  Potency-selectivity expression (PSE) E/B^2: 5800
HGF vs Ca9-22
  Tumor-specificity index (TS) C/A: 3.3
HSC-4
  CC50: 0.094 µM
HSC-3
  CC50: 0.11 µM

## COc1ccc(/C=C/c2coc3ccc(OC)cc3c2=O)cc1 [compound 4, (E)-6-methoxy-3-(4-methoxystyryl)-4H-chromen-4-one]
Ca9-22
  CC50: 4.4 µM
[1]
  Tumor-specificity index (TS) F/B: 27.8
  Potency-selectivity expression (PSE) F/B^2: 434
Pulp cell (HPC)
  CC50: 396 µM
[2]
  CC50: 229 µM
[3]
  CC50: 70 µM
HSC-2 cells [4]; higher concentrations, Fig. 2
  dead cells produced: more than 90%
[5]
  CC50: 150 µM
[6]
  Tumor-specificity index (TS) D/B: 40.3
HSC-2
  CC50: 4.4 µM
[7]
  effect of pretreatment with cycloheximide on cytotoxicity: inhibited
[8]
  Potency-selectivity expression (PSE) D/B^2: 630
[10]
  CC50: 178 µM
[11]
  Tumor-specificity index (TS) E/B: 10.9
  Potency-selectivity expression (PSE) E/B^2: 170
HGF vs Ca9-22
  Tumor-specificity index (TS) C/A: 52.0
HSC-4
  CC50: 9.2 µM
HSC-3
  CC50: 7.7 µM

## COc1ccc2occ(/C=C/c3cc(OC)c(OC)c(OC)c3)c(=O)c2c1 [compound 6, (E)-6-methoxy-3-(3,4,5-trimethoxystyryl)-4H-chromen-4-one]
Ca9-22
  CC50: 10 µM
[1]
  Tumor-specificity index (TS) F/B: 46.9
  Potency-selectivity expression (PSE) F/B^2: 361
Pulp cell (HPC)
  CC50: 284 µM
[2]
  CC50: 544 µM
[3]
  CC50: 77 µM
HSC-2 cells [4]; higher concentrations, Fig. 2
  viable cells left: 30%
[5]
  CC50: 190 µM
[6]
  Tumor-specificity index (TS) D/B: 26.1
HSC-2
  CC50: 6.8 µM
[7]
  effect of pretreatment with cycloheximide on cytotoxicity: inhibited
[8]
  Potency-selectivity expression (PSE) D/B^2: 200
[10]
  CC50: 610 µM
[11]
  Tumor-specificity index (TS) E/B: 5.9
  Potency-selectivity expression (PSE) E/B^2: 45
HGF vs Ca9-22
  Tumor-specificity index (TS) C/A: 54.4
HSC-4
  CC50: 13 µM
HSC-3
  CC50: 21 µM

## O=c1[nH]cc(F)c(=O)[nH]1 [5-FU, 5-fluorouracil, reference compound]
Ca9-22
  CC50: 29 µM
[1]
  Tumor-specificity index (TS) F/B: 1.0
  Potency-selectivity expression (PSE) F/B^2: 5.6
Pulp cell (HPC)
  CC50: > 1000 µM
[2]
  CC50: > 1000 µM
[3]
  CC50: 24.7 µM
[5]
  CC50: > 1000 µM
[6]
  Tumor-specificity index (TS) D/B: >55.6
HSC-2
  CC50: 13 µM
[8]
  Potency-selectivity expression (PSE) D/B^2: >309
[10]
  CC50: 18.8 µM
[11]
  Tumor-specificity index (TS) E/B: 1.4
  Potency-selectivity expression (PSE) E/B^2: 7.8
HGF vs Ca9-22
  Tumor-specificity index (TS) C/A: >34.5
HSC-4
  CC50: 13 µM
HSC-3
  CC50: 16 µM

Reference: paper PMC5598371 (Toxicology Reports, 2015)
